# Source: PubChem
# A selection: hits, their analogues and other compounds. The true share with any hit is near 6.9%.
# PTK2B oligo ant: antagonists of human Pyk2 oligomerization | AID 1347419 | 0.83% of 99,000 active | Q293 cells, Pyk2 FERM NanoBiT luminescence; stronger effect = lower value | Q14289 | z-score (the deposit names both 25 µM and 10 µM);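 active = Z-score of -3 or lower, scaled per plate to the spread of control and sample wells; inactive = z-score above -3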;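 also: negative z-score means lost luminescence so less FERM oligomerization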
# Ecoli tolC: growth inhibitors of E. coli BW25113 tolC mutant. OD615. growth inhibition, % at 10 µM (by protocol). 2.2% of 65,000 active;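 active = growth inhibition at or above a cutoff equal to the mean over every tested compound plus 3 SD, cut at about 60% in these data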;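 also: growth measured after 20 h incubation at 37 °C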
#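 Test system – E. coli BW25113 ΔtolC::kan, tolC deletion mutant strain · Detection – OD at 615 nm · Buffer or medium – LB with kanamycin 50 µg/mL · Times – 20 h compound exposure of bacteria at 37 °C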
# Calb biofilm kill: kills Candida albicans biofilms. inhibition, % at 6 µM. C. albicans biofilm + clotrimazole, Alamar Blue. 0.14% of 85,000 active;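 active = inhibition above 20%; inactive = inhibition below 20%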;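 also: preformed 24 hr biofilms exposed to compound for 48 hr; 0% = biofilm without compound and 100% = blank killed by clotrimazole plus chlorhexidine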
# FAK inh: blocks human focal adhesion kinase activity. inhibition, %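 (tested at 7 µM)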. Q05397. 0.84% of 97,000 active. biochemical FAK kinase activity assay. AID 727; in the data active = inhibition above about 19%;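 also: 0% = DMSO and 100% = reference compound high control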
# Target sequence (Q05397 whole entry, looked up): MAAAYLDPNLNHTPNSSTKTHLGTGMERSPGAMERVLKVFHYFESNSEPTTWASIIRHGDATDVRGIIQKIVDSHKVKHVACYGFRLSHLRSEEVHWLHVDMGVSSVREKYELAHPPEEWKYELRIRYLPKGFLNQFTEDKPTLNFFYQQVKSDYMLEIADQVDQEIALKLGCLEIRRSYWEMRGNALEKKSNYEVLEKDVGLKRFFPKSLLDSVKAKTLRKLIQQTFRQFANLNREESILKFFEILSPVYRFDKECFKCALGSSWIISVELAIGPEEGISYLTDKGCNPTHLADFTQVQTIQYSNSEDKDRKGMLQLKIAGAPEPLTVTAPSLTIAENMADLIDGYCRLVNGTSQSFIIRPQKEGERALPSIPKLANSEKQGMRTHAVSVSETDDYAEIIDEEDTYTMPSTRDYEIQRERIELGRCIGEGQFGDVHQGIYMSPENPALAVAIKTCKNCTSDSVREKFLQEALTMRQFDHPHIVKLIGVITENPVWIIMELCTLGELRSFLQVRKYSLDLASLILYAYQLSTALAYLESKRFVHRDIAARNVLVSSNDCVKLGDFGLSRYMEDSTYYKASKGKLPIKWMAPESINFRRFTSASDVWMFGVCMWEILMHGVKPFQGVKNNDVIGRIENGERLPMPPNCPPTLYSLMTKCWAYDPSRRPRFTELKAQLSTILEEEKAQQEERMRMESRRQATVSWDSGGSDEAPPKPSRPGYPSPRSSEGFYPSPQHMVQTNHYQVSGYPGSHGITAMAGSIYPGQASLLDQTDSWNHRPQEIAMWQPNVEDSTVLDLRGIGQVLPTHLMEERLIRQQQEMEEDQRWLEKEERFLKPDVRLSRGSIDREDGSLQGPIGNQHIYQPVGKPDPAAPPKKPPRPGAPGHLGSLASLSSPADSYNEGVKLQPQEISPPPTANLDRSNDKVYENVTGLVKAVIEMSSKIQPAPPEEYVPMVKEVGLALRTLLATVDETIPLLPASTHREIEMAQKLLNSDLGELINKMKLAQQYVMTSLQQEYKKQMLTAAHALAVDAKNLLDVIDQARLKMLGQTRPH
# PostGolgi yeast: growth inhibition of a yeast mutant, post-Golgi transport screen. inhibition, % at 10 µM. post-Golgi transport phenotypic cell assay. 0.9% of 98,000 active;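 also: yeast cells grown in 1536-well plates; yeast grown about 18 h at 30C before absorbance read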
# PostGolgi ctrl: yeast control strain growth, post-Golgi counter-screen; efflux-deficient yeast background strain, growth absorbance A615, 16 h; 5% of 98,000 active; inhibition, % at 10 µM; AID 738
# An asterisk follows results filed as active; . = no result shown. Rule as the data show it, unless noted: active = inhibition above about 30%; inactive = the rest.
SMILES,PTK2B oligo ant,Ecoli tolC,Calb biofilm kill,FAK inh,PostGolgi yeast,PostGolgi ctrl
O=C(Nc1ccc(Cl)cc1C(=O)Nc1ccc(Br)cn1)c1ccco1,-0.97,40,-2,1,22,52*
CCCCCc1nc2c(=O)n(C)c3ccccc3c2o1,0.03,23,9,0,-7,8
CCn1c(SCC(=O)N2CCN(S(=O)(=O)c3ccccc3)CC2)nnc1-c1cccs1,0.66,3,.,-1,11,-5
COc1ccc2c(c1)C(=NO)c1cc(OC)ccc1-2,-1.1,43,3,.,-7,46*
CCOC(=O)c1sc(=N)n(-c2ccc(OC)cc2)c1C,-2.4,-2,3,3,10,14
Cc1ccc(N(CC(=O)Nc2ccccc2-c2ccccc2)S(=O)(=O)c2ccccc2)cc1,-3.9*,.,.,2,-14,10
O=C(C1CCCCC1)N1CCC(c2nc3c(nnn3Cc3ccccc3Cl)c(=O)[nH]2)CC1,.,18,6,.,.,.
Cc1cc(C)n2c(SCc3ccc(Cl)cc3Cl)nnc2n1,-0.45,.,6,2,-4,36*
O=C(CSc1nnc(Cc2cccs2)n1Cc1ccco1)Nc1ccc(Cl)cc1Cl,-0.33,95*,-3,-3,0,25
COc1ccc(-n2nc(C(=O)NCC(=O)NCC3CCCO3)c3ccccc3c2=O)cc1Cl (stereo unspecified),-0.12,.,.,-1,4,12
COCCNC(=O)COc1ccc(Nc2ccccc2)cc1,-0.49,-2,3,7,0,2
N#C/C(=C\c1ccc[nH]1)Sc1nc2ccccc2s1,-2.6,100*,2,.,11,16
CCc1nc(N)c(C#N)c(-c2ccccc2OC)c1C,-0.95,12,4,5,31*,4
CC(=O)c1c(C)[nH]c(C(=O)N2c3ccccc3CC2C)c1C (stereo unspecified),.,9,27*,4,1,5
CC1=NNC(=O)/C1=C\c1cn(-c2ccccc2)nc1-c1ccc(Cl)cc1,-2.4,.,.,-2,109*,98*
Cc1ccccc1CSc1nnc(-c2ccco2)n1Cc1ccco1,-1.2,41,4,0,-1,39*
Cc1ccc(NC(=O)N/C=C/c2ccccc2)cc1,-0.32,.,.,-2,-7,3
O=C(O)CCSc1nc2ccc(Br)cc2[nH]1,-0.95,-28,1,2,5,3
COc1cc(CNC2CCCC2)cc(Cl)c1OCc1ccc(F)cc1,-0.31,.,.,1,-1,44*
CCc1ccc(-c2nn(-c3ccccc3)cc2C2SCC(=O)N2Cc2ccco2)cc1 (stereo unspecified),-0.67,.,-2,0,6,19
CCCCc1cc(O)c(CCCC)c(O)c1,-3.7*,63*,5,15,-5,42*
COc1ccc(C2(O)CC3CCC(C2)N3c2nc(C)cc(C)c2C#N)cc1 (stereo unspecified),-3*,85*,3,-3,2,12
O=C(O)CN1C(=O)COc2cc(S(=O)(=O)N3CCCC3)ccc21,.,-3,-2,-1,8,-7
COc1ccc(Nc2nc(-c3cccs3)cs2)cc1,.,.,8,-2,-6,5
COc1ccc2cc3cc(C(=O)NCc4ccccn4)oc3nc2c1,0.4,-13,.,0,10,2
SMILES,PTK2B oligo ant,Ecoli tolC,Calb biofilm kill,FAK inh,PostGolgi yeast,PostGolgi ctrl
CCOc1ccc(-c2n[nH]c(C)c2Oc2ccc(OC)cc2)c(O)c1,-3.1*,95*,7,-3,12,33*
CCOc1ncccc1C(=O)OCC(=O)N1CCN(S(=O)(=O)c2ccccc2)CC1,1.3,-10,4,-2,1,12
CC(=O)Nc1c(C#N)c(C(C)(C)C)cn1C,1,7,2,-2,13,19
CN(C)CC/C=C1/c2ccccc2Sc2c(O)cc(Cl)cc21,-0.73,.,3,40*,.,.
CCn1c2ccccc2c2cc(/C=N/NC(=O)c3cccc(C)c3)ccc21,-0.46,.,.,-9,-2,34*
CCOC(=O)C1=C(CC)Nc2ccccc2N=C1NC(=O)Cn1cnc2ccccc2c1=O,-0.25,-5,5,2,-1,5
C[n+]1cccc(CNC(=O)/C=N/O)c1,-0.04,12,4,-9,-3,5
CCn1c(SCC(=O)Nc2nc3ccccc3s2)nc2c(c1=O)SC(C)C2 (stereo unspecified),.,26,6,2,-15,51*
OC(CC1CC12c1ccccc1-c1ncccc12)(c1ccccc1)c1ccccc1 (stereo unspecified),-1.1,.,5,3,0,45*
CC1=C(C(=O)OCc2ccc3c(c2)OCO3)C(c2ccccc2OCc2ccccc2)NC(=O)N1 (stereo unspecified),-3.2*,.,6,6,-10,21
CCCc1noc2c1/C(=N\O)CC(CC(C)SCC)C2 (stereo unspecified),-2,46,.,0,4,13
Cc1cc(=O)cc(C)n1-c1ccccc1N1CCOCC1,0.42,-24,5,-7,14,10
O=C(O)c1nn(-c2ccccc2)nc1-c1nn(-c2ccccc2)nc1C(=O)O,2,-19,5,-9,3,4
CCCSc1nnc(N2C(=O)CC(c3ccsc3)C3=C2CCCC3=O)s1 (stereo unspecified),.,6,5,4,-3,48*
COc1ccc(-c2nnc(Sc3nc4ccccc4o3)c3ccccc23)cc1,-0.38,.,.,-3,-2,46*
O=C1CCCc2c1cc(-c1ccccc1)n2-c1ccccc1,-1.8,.,.,-2,-5,51*
O=C(Cn1ncc2c(=O)oc3ccccc3c21)N1CCC(N2CCCCC2)CC1,.,-11,5,.,1,14
O=C(Nc1nnc(-c2ccc3c(c2)CCCC3)o1)C1CCCCC1,.,12,6,3,-1,0
CC(C)(C)c1csc(NC(=O)c2ccc(Cl)s2)n1,-3*,100*,4,4,-2,24
Clc1ccc(Cn2cc(/C=N/n3cnnc3)c3ccccc32)c(Cl)c1,-1.1,.,5,5,-1,32*
COc1cccc(N2C(=O)C3CCCN3C2c2ccc(N(C)C)cc2)c1 (stereo unspecified),.,-21,5,-2,-5,-2
Cc1ccc(N2C(=O)[C@@H]3[C@H](C2=O)C2c4ccccc4C=CN2[C@@H]3C(=O)c2ccco2)c(C)c1 (stereo partly specified),0.44,12,.,16,.,.
Cc1cccc(C(=O)NNC(=O)C2CCCO2)c1 (stereo unspecified),0,.,.,-6,12,3
N#Cc1cccc(C(c2nnnn2C2CCCC2)N2CCC(Cc3ccccc3)CC2)c1 (stereo unspecified),-4.4*,.,8,0,.,.
O=C(COc1cccc2ccccc12)N/N=C/c1ccc(Sc2nc3ccccc3s2)o1,0.61,.,.,1,6,6
COn1c(SC(C)C)nc2ccccc2c1=O,0.07,.,4,-11,2,34*
